We go through 41 compounds from ChEMBL document CHEMBL1137786, “Design, synthesis, biological evaluation, and structure-activity relationship (SAR) discussion of dipeptidyl boronate proteasome inhibitors, part I: comprehensive understanding of the SAR of alpha-amino acid boronates” (J Med Chem, 2009).

Each structure is given as a SMILES string.

Assay [1] in a line: Inhibition of chymotrypsin-like activity of human 20s proteasome beta 5 subunit assessed as hydrolysis of fluorogenic substrate.
The next assay relates to BGC-823. Description: Cytotoxicity against human BGC823 cells after 72 hrs by MTT assay. The class given is functional, cell-based. As to conditions: BGC-823, 72 h. Put shortly:
(§1)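 BGC-823, KB, NCI-H460, HepG2 and SW-480 cells were maintained in RPMI 1640 with 10% FBS at 37 °C, 5% CO2. MTT added from a 5 mg/mL solution for 4 h at 37 °C. Formazan dissolved in DMSO after centrifugation, A540 read.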
(Formazan colour is commonly taken as a measure of viable cells.)

The test system of a further assay is A549. Description: Cytotoxicity against human A549 cells after 72 hrs by MTT assay. The class given is functional, cell-based. As to conditions: A549, 72 h. Put shortly:
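A549 cells were cultured in F12-K with 10% FBS at 37 °C, 5% CO2. MTT from a 5 mg/mL solution added for 4 h at 37 °C. Medium removed after centrifugation, formazan taken up in DMSO, read at 540 nm.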

The next assay concerns SK-OV-3. The assay is described as follows: Cytotoxicity against human SKOV3 cells after 72 hrs by MTT assay. The class given is functional, cell-based. As to conditions: SK-OV-3, 72 h. The essentials: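 SKOV-3 cells were cultured in McCoy's 5A with 10% FBS at 37 °C, 5% CO2. MTT added from a 5 mg/mL solution for 4 h at 37 °C. Formazan dissolved in DMSO, absorbance measured at 540 nm.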

Another assay has as its system HeLa. Description: Cytotoxicity against human HeLa cells after 72 hrs by MTT assay. The class given is functional, cell-based. The essentials:
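HeLa cells were cultured in EMEM with 10% FBS at 37 °C, 5% CO2. MTT added from a 5 mg/mL solution for 4 h at 37 °C. Plates centrifuged, formazan dissolved in DMSO, A540 read.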

Another assay relates to NCI-H460. The assay is described as follows: Cytotoxicity against human H460 cells after 72 hrs by MTT assay. The class given is functional, cell-based. The conditions noted are these: NCI-H460, 72 h. The essentials: as §1
The next assay deals with HL-60. Description: Cytotoxicity against human HL60 cells after 72 hrs by MTT assay. The conditions noted are these: HL-60, 72 h. The class given is functional, cell-based. The essentials:
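HL-60 cells grown in IMDM with 20% FBS at 37 °C, 5% CO2. MTT added from a 5 mg/mL solution for 4 h at 37 °C. Plates centrifuged, medium discarded, formazan dissolved in DMSO, absorbance read at 540 nm.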

The next assay relates to KB. The assay is described as follows: Cytotoxicity against human KB cells after 72 hrs by MTT assay. The class given is functional, cell-based. The essentials: as §1
In another assay the test system is SW480. The assay is described as follows: Cytotoxicity against human SW480 cells after 72 hrs by MTT assay. The class given is functional, cell-based. As to conditions: SW480, 72 h. Put shortly: as §1
In the next assay the test system is U-266. The assay is described as follows: Cytotoxicity against human U266 cells after 72 hrs by MTT assay. The class given is functional, cell-based. The conditions noted are these: U-266, 72 h. The essentials:
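U266 myeloma cells were grown in RPMI 1640 with 15% FBS at 37 °C, 5% CO2. MTT added from a 5 mg/mL solution for 4 h at 37 °C. Plates centrifuged, formazan dissolved in DMSO, absorbance at 540 nm.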

Another assay deals with HepG2. The assay is described as follows: Cytotoxicity against human HepG2 cells after 72 hrs by MTT assay. The conditions noted are these: HepG2, 72 h. The class given is functional, cell-based. The essentials: as §1

As usually defined, the IC50 is the point on the concentration scale where inhibition reaches its midpoint. In the case of `CC(C)C[C@H](NC(=O)[C@H](Cc1cccc2ccccc12)NC(=O)c1cccc2c1CCCC2)B1OC2C[C@@H]3C[C@@H](C3(C)C)[C@]2(C)O1` (stereo not given in full), the IC50 in [1] was 1.34 nM.
The same measure, in the same setting: the result for `CC(C)C[C@H](NC(=O)[C@H](Cc1ccc2ccccc2c1)NC(=O)C1CCCc2ccccc21)B1OC2C[C@@H]3C[C@@H](C3(C)C)[C@]2(C)O1` (stereo not given in full) reads 1.16 nM; that for `Cc1ccc(C[C@H](NC(=O)[C@H](Cc2c[nH]c3ccccc23)NC(=O)OCc2ccccc2)B2O[C@@H]3C[C@@H]4C[C@@H](C4(C)C)[C@]3(C)O2)cc1`, 3.34 nM.
The same measure, in the same setting: the result for `CC(C)C[C@H](NC(=O)[C@H](Cc1ccccc1)NC(=O)c1cccc2c1CCCC2)B1O[C@@H]2C[C@@H]3C[C@@H](C3(C)C)[C@]2(C)O1` reads 0.76 nM; that for `CC(C)(C)OC(=O)N[C@@H](Cc1ccc(O)cc1)C(=O)N[C@@H](Cc1ccccc1)B1O[C@@H]2C[C@@H]3C[C@@H](C3(C)C)[C@]2(C)O1`, 114 nM.
On the same count and under the same terms, the result for `CC(C)C[C@H](NC(=O)[C@H](CC(C)C)NC(=O)C1CCCc2ccccc21)B1O[C@@H]2C[C@@H]3C[C@@H](C3(C)C)[C@]2(C)O1` (stereo not given in full) reads 14.2 nM.
Regarding `CCC(C)[C@H](NC(=O)C1CCCc2ccccc21)C(=O)N[C@@H](CC(C)C)B1O[C@@H]2C[C@@H]3C[C@@H](C3(C)C)[C@]2(C)O1` (stereo not given in full), the IC50 in assay [1] amounted to 17.2 nM.
The same measure, in the same setting: the result for `CC1(C)[C@@H]2C[C@H]3OB([C@H](Cc4ccc(F)cc4)NC(=O)[C@H](Cc4ccccc4)NC(=O)c4cnccn4)O[C@@]3(C)[C@H]1C2` reads 3.21 nM.
On to `CC(C)C[C@H](NC(=O)[C@H](Cc1ccc2ccccc2c1)NC(=O)C1CCCc2ccccc21)B1O[C@@H]2C[C@@H]3C[C@@H](C3(C)C)[C@]2(C)O1` (stereo not given in full), for which, in assay [1], the IC50 was found to be 7.63 nM.
For the compound `Cc1ccc(C[C@H](NC(=O)[C@H](Cc2ccccc2)NC(=O)C2CCc3ccccc3C2)B2O[C@@H]3C[C@@H]4C[C@@H](C4(C)C)[C@]3(C)O2)cc1` (stereo not given in full), in assay [1], the IC50 was 1.16 nM.
As for `Cc1ccc(C[C@H](NC(=O)[C@H](Cc2ccccc2)NC(=O)[C@H]2CCCc3ccccc32)B2O[C@@H]3C[C@@H]4C[C@@H](C4(C)C)[C@]3(C)O2)cc1`, the IC50 in assay [1] was 6.7 nM.
On the same count and under the same terms, the result for `CC(C)C[C@H](NC(=O)[C@H](Cc1cccc2ccccc12)NC(=O)c1ccc2ccccc2c1)B1O[C@@H]2C[C@@H]3C[C@@H](C3(C)C)[C@]2(C)O1` reads 2.46 nM; that for `CC1(C)[C@@H]2C[C@H]3OB([C@H](Cc4ccccc4)NC(=O)[C@H](Cc4ccccc4)NC(=O)[C@H]4CCCc5ccccc54)O[C@@]3(C)[C@H]1C2`, 5.24 nM; that for `CC(C)C[C@H](NC(=O)[C@H](Cc1c[nH]c2ccccc12)NC(=O)OCc1ccccc1)B1O[C@@H]2C[C@@H]3C[C@@H](C3(C)C)[C@]2(C)O1`, 41.2 nM.
On to `CC1(C)[C@@H]2C[C@H]3OB([C@H](Cc4ccc(F)cc4)NC(=O)[C@H](Cc4ccccc4)NC(=O)[C@H]4CCCc5ccccc54)O[C@@]3(C)[C@H]1C2`, for which the IC50 in [1] stood at 1.26 nM.
The same measure, in the same setting: the result for `CCCC[C@H](NC(=O)[C@H](Cc1ccccc1)NC(C)=O)B1O[C@@H]2C[C@@H]3C[C@@H](C3(C)C)[C@]2(C)O1` reads 8.46 nM; that for `CC(=O)N[C@@H](Cc1ccccc1)C(=O)N[C@@H](Cc1ccc(C)cc1)B1O[C@@H]2C[C@@H]3C[C@@H](C3(C)C)[C@]2(C)O1`, 2.73 nM; that for `CC(C)C[C@H](NC(=O)[C@H](Cc1ccc(O)cc1)NC(=O)OC(C)(C)C)B1O[C@@H]2C[C@@H]3C[C@@H](C3(C)C)[C@]2(C)O1`, 16.4 nM.
As to `CC(C)C[C@H](NC(=O)OC(C)(C)C)C(=O)N[C@@H](Cc1ccccc1)B1O[C@@H]2C[C@@H]3C[C@@H](C3(C)C)[C@]2(C)O1`, the IC50 in assay [1] was 120 nM.
Consider `Cc1ccc(C[C@H](NC(=O)[C@H](CC(C)C)NC(=O)OC(C)(C)C)B2O[C@@H]3C[C@@H]4C[C@@H](C4(C)C)[C@]3(C)O2)cc1`, for which the IC50 in assay [1] was found to be 471 nM.
As to `CC(C)C[C@@H](NC(=O)[C@H](Cc1ccccc1)NC(=O)c1cccc2c1CCCC2)B(O)O`, in [1], the IC50 amounted to 9.19 nM.
With `CC(C)C[C@@H](NC(=O)[C@H](Cc1ccccc1)NC(=O)C1CCCc2ccccc21)B(O)O` (stereo not given in full), the IC50 in [1] came to 2290 nM.
Still for that read-out and setting: the result for `O=C(N[C@@H](Cc1ccccc1)C(=O)N[C@@H](Cc1ccc(F)cc1)B(O)O)c1cnccn1` reads 4.37 nM; that for `CCCC[C@H](NC(=O)[C@H](Cc1ccccc1)NC(=O)[C@H]1CCCc2ccccc21)B1O[C@@H]2C[C@@H]3C[C@@H](C3(C)C)[C@]2(C)O1`, 1.92 nM; that for `CC(C)C[C@H](NC(=O)[C@H](Cc1cccc2ccccc12)NC(=O)C1CCCc2ccccc21)B1O[C@@H]2C[C@@H]3C[C@@H](C3(C)C)[C@]2(C)O1` (stereo not given in full), 4.26 nM.
As for `CC(C)C[C@H](NC(=O)[C@H](Cc1ccccc1)NC(=O)c1cnccn1)B1O[C@@H]2C[C@@H]3C[C@@H](C3(C)C)[C@]2(C)O1`, in assay [1], the IC50 was found to be 1.92 nM.
Same read-out and setting: the result for `CC(C)C[C@H](NC(=O)[C@@H](NC(=O)c1cccc2c1CCCC2)C(C)C)B1O[C@@H]2C[C@@H]3C[C@@H](C3(C)C)[C@]2(C)O1` reads 6.96 nM; that for `CC(C)C[C@H](NC(=O)[C@H](Cc1ccccc1)NC(=O)C1CCCc2ccccc21)B1O[C@@H]2C[C@@H]3C[C@@H](C3(C)C)[C@]2(C)O1` (stereo not given in full), 4.18 nM.
Turning to `CC(C)C[C@H](NC(=O)[C@H](CC(C)C)NC(=O)c1cccc2c1CCCC2)B1O[C@@H]2C[C@@H]3C[C@@H](C3(C)C)[C@]2(C)O1`, the IC50 in assay [1] stood at 1.15 nM.
Turning to `CC(C)C[C@H](NC(=O)[C@H](Cc1ccc2ccccc2c1)NC(=O)[C@H]1CCCc2ccccc21)B1O[C@@H]2C[C@@H]3C[C@@H](C3(C)C)[C@]2(C)O1`, the half-maximal inhibitory concentration (IC50) in [1] is 6.12 nM.
Consider `CC(C)C[C@H](NC(=O)[C@H](Cc1ccccc1)NC(=O)[C@@H]1CCCc2ccccc21)B1O[C@@H]2C[C@@H]3C[C@@H](C3(C)C)[C@]2(C)O1`, for which the IC50 in assay [1] was 5.17 nM.
As for `CC1(C)[C@@H]2C[C@H]3OB([C@H](Cc4ccccc4)NC(=O)[C@H](Cc4ccccc4)NC(=O)C4CCc5ccccc5C4)O[C@@]3(C)[C@H]1C2` (stereo not given in full), the IC50 in [1] is 3.37 nM.
With `CC(C)C[C@H](NC(=O)[C@H](Cc1c[nH]c2ccccc12)NC(=O)C1CCCc2ccccc21)B1O[C@@H]2C[C@@H]3C[C@@H](C3(C)C)[C@]2(C)O1` (stereo not given in full), the IC50 in assay [1] was 3.67 nM.
As to `CC(C)C[C@H](NC(=O)[C@H](Cc1ccccc1)NC(=O)[C@H]1CCCc2ccccc21)B1O[C@@H]2C[C@@H]3C[C@@H](C3(C)C)[C@]2(C)O1`, the IC50 in [1] came out at 1.12 nM.
Still for that read-out and setting: the result for `CC(C)C[C@H](NC(=O)[C@@H](NC(=O)C1CCCc2ccccc21)C(C)C)B1O[C@@H]2C[C@@H]3C[C@@H](C3(C)C)[C@]2(C)O1` (stereo not given in full) reads 39 nM; that for `Cc1ccc(C[C@H](NC(=O)[C@H](Cc2ccccc2)NC(=O)c2cnccn2)B2O[C@@H]3C[C@@H]4C[C@@H](C4(C)C)[C@]3(C)O2)cc1`, 4.85 nM; that for `CC(C)C[C@H](NC(=O)[C@H](Cc1ccccc1)NC(=O)C1CCc2ccccc2C1)B1O[C@@H]2C[C@@H]3C[C@@H](C3(C)C)[C@]2(C)O1` (stereo not given in full), 1.46 nM.
The same measure, in the same setting: the result for `CC(=O)N[C@@H](Cc1ccccc1)C(=O)N[C@@H](CC(C)C)B1O[C@@H]2C[C@@H]3C[C@@H](C3(C)C)[C@]2(C)O1` reads 2.34 nM; that for `CCC[C@H](NC(=O)[C@H](CC(C)C)NC(=O)OC(C)(C)C)B1O[C@@H]2C[C@@H]3C[C@@H](C3(C)C)[C@]2(C)O1`, 49.5 nM.
The same measure, in the same setting: the result for `CC(C)C[C@@H](NC(=O)[C@H](Cc1ccccc1)NC(=O)c1cnccn1)B(O)O` reads 700 nM.
Turning to `CC(C)C[C@H](NC(=O)[C@H](Cc1ccccc1)NC(=O)c1cnccn1)B(O)O` [BORTEZOMIB], the IC50 is 880 nM in the assay with BGC-823; 255 nM in the assay with A549; 130 nM in the assay on SK-OV-3; 92 nM with HeLa; 115 nM with NCI-H460; 5.5 nM in the assay on HL-60. The IC50 with KB came out at 59.5 nM; with SW480, 50 nM; in the assay with U-266 it was 2.45 nM; in the assay on HepG2, 37.5 nM.
